# Assay results taken from ChEMBL document CHEMBL1151761, “Radiohalogenated prostate-specific membrane antigen (PSMA)-based ureas as imaging agents for prostate cancer” (J Med Chem, 2008).
# Experiments:
# Format in all cases: ADME, organism-based
# [1] = Ratio of drug level in tumor to kidney of human PSMA expressing PC3 PIP and PSMA deficient human PC3 flu cells xenografted SCID mouse at 2 uCi, iv after 5 hrs; conditions: in vivo
# Procedure, shortened: (§1)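 Male SCID mice carried subcutaneous PSMA+ PC-3 PIP (left shoulder) and PC-3 flu (right shoulder) xenografts, 1-5 × 10^6 cells in HBSS, and were used at 3-5 mm tumor diameter. Tail-vein injection of 2 µCi radioligand; four mice per time point, killed by cervical dislocation. %ID/g from a standard dilution of the dose, decay-corrected, mean ± SD; PIP tumor:organ ratios.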
# [2] = Ratio of drug level in tumor to pancreas of human PSMA expressing PC3 PIP and PSMA deficient human PC3 flu cells xenografted SCID mouse at 2 uCi, iv after 60 mins; conditions: in vivo, 1 h
# Procedure, shortened: (§2)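 Male SCID mice carried subcutaneous xenografts: PSMA+ PC-3 PIP behind the left shoulder and PSMA− PC-3 flu behind the right, 1–5 × 10^6 cells in HBSS. Mice were used at 3–5 mm tumor diameter. 2 μCi was given by tail vein, and 4 mice per time point were killed by cervical dislocation. %ID/g came from a standard dilution of the dose, decay-corrected. Ratio is PIP tumor %ID/g to organ %ID/g.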
# Kidney [3] = test: Biodistribution in kidney of PSMA expressing human PC3 PIP and PSMA deficient human PC3 flu cells xenografted SCID mouse at 2 uCi, iv after 60 mins; conditions: in vivo, 1 h
# Kidney [4] = test: Biodistribution in kidney of PSMA expressing human PC3 PIP and PSMA deficient human PC3 flu cells xenografted SCID mouse at 2 uCi, iv after 2 hrs; conditions: in vivo
# Urinary bladder [5] = test: Biodistribution in bladder of PSMA expressing human PC3 PIP and PSMA deficient human PC3 flu cells xenografted SCID mouse at 2 uCi, iv after 60 mins; conditions: in vivo, 1 h
# [6] = Ratio of drug level in tumor to pancreas of human PSMA expressing PC3 PIP and PSMA deficient human PC3 flu cells xenografted SCID mouse at 2 uCi, iv after 5 hrs; conditions: in vivo; procedure, shortened: as §2
# [7] = Ratio of drug level in tumor to liver of human PSMA expressing PC3 PIP and PSMA deficient human PC3 flu cells xenografted SCID mouse at 2 uCi, iv after 30 mins; conditions: in vivo, 0.5 h; procedure, shortened: as §1
# [8] = Biodistribution in PC3 PIP tumor of PSMA expressing human PC3 PIP and PSMA deficient human PC3 flu cells xenografted SCID mouse at 2 uCi, iv after 5 hrs; conditions: in vivo
# [9] = Ratio of drug level in PC3 PIP tumor to PC3 flu tumor of human PSMA expressing PC3 PIP and PSMA deficient human PC3 flu cells xenografted SCID mouse at 2 uCi, iv after 30 mins; conditions: in vivo, 0.5 h; procedure, shortened: as §1
# Pancreas [10] = test: Biodistribution in pancreas of PSMA expressing human PC3 PIP and PSMA deficient human PC3 flu cells xenografted SCID mouse at 2 uCi, iv after 30 mins; conditions: in vivo, 0.5 h
# Pancreas [11] = test: Biodistribution in pancreas of PSMA expressing human PC3 PIP and PSMA deficient human PC3 flu cells xenografted SCID mouse at 2 uCi, iv after 60 mins; conditions: in vivo, 1 h
# [12] = Ratio of drug level in tumor to heart of human PSMA expressing PC3 PIP and PSMA deficient human PC3 flu cells xenografted SCID mouse at 2 uCi, iv after 5 hrs; conditions: in vivo; procedure, shortened: as §1
# [13] = Biodistribution in large intestine of PSMA expressing human PC3 PIP and PSMA deficient human PC3 flu cells xenografted SCID mouse at 2 uCi, iv after 5 hrs; conditions: in vivo; procedure, shortened: as §1
# Stomach = test: Biodistribution in stomach of PSMA expressing human PC3 PIP and PSMA deficient human PC3 flu cells xenografted SCID mouse at 2 uCi, iv after 5 hrs; conditions: in vivo
# Urinary bladder [14] = test: Biodistribution in bladder of PSMA expressing human PC3 PIP and PSMA deficient human PC3 flu cells xenografted SCID mouse at 2 uCi, iv after 30 mins; conditions: in vivo, 0.5 h
# Blood = test: Biodistribution in blood of PSMA expressing human PC3 PIP and PSMA deficient human PC3 flu cells xenografted SCID mouse at 2 uCi, iv after 60 mins; conditions: in vivo, 1 h
# Muscle tissue = test: Biodistribution in muscle of PSMA expressing human PC3 PIP and PSMA deficient human PC3 flu cells xenografted SCID mouse at 2 uCi, iv after 5 hrs; conditions: in vivo
compound,measurement,setting,value
O=C(O)CC[C@H](NC(=O)N[C@@H](CCCCNC(=O)c1ccc([18F])cc1)C(=O)O)C(=O)O,Ratio,[1],0.3
same,Ratio,[2],21
same,Drug uptake,Kidney [3],48 % ID/g
same,Drug uptake,Kidney [4],29 % ID/g
same,Drug uptake,Urinary bladder [5],17 % ID/g
same,Ratio,[6],70
same,Ratio,[7],1
same,Drug uptake,[8],3.5 % ID/g
same,Ratio,[9],11
same,Drug uptake,Pancreas [10],0.8 % ID/g
same,Drug uptake,Pancreas [11],0.3 % ID/g
same,Ratio,[12],117
same,Drug uptake,[13],0.6 % ID/g
same,Drug uptake,Stomach,0.04 % ID/g
same,Drug uptake,Urinary bladder [14],6.8 % ID/g
same,Drug uptake,Blood,0.7 % ID/g
same,Drug uptake,Muscle tissue,0.1 % ID/g
